In ChEMBL document CHEMBL2346510, “Synthesis and antifungal evaluation of 7-arylamino-5,8-dioxo-5,8-dihydroisoquinoline-4-carboxylates” (2013):
In brackets after ≈: the same amount, converted by molar mass.

Tests used:
Type in all cases: functional
[1] = tested on: Candida tropicalis; assay: Antifungal activity against Candida tropicalis Berkout KCCM 50662 after 1 day by two fold broth dilution method; settings: Berkout KCCM 50662, 24 h
How it was run: (§1)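 Yeasts were tested by twofold broth dilution in modified Sabouraud dextrose broth with about 1 × 10⁵ cells/mL inoculum. Final compound concentrations ran from […]. Incubation was at 37 °C with the MIC read after 1 day. Fluconazole and 5-fluorocytosine were the standard comparators.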

[2] = tested on: Cryptococcus neoformans; assay: Antifungal activity against Cryptococcus neoformans KCCM 50564 after 1 day by two fold broth dilution method; settings: KCCM 50564, 24 h; how it was run: as §1
[3] = tested on: Aspergillus flavus; assay: Antifungal activity against Aspergillus flavus KCCM 11899 after 2 days by two fold broth dilution method; settings: KCCM 11899, 48 h
How it was run: (§2)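 Twofold broth dilution in modified Sabouraud dextrose broth, inoculum about 1 × 10⁵ cells/mL. Compounds were tested at final concentrations of […]. Plates were incubated at 37 °C and the MIC was read after 2 days. Fluconazole and 5-fluorocytosine served as reference agents.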

[4] = tested on: Aspergillus niger; assay: Antifungal activity against Aspergillus niger KCTC 1231 after 2 days by two fold broth dilution method; settings: KCTC 1231, 48 h; how it was run: as §2
[5] = tested on: Candida albicans; assay: Antifungal activity against Candida albicans Berkout KCCM 50235 after 1 day by two fold broth dilution method; settings: Berkout KCCM 50235, 24 h; how it was run: as §1
[6] = tested on: Pichia kudriavzevii; assay: Antifungal activity against Candida krusei Berkout KCCM 11655 after 1 day by two fold broth dilution method; settings: Berkout KCCM 11655, 24 h; how it was run: as §1

Compound	MIC [1] [µg/mL]	MIC [2] [µg/mL]	MIC [3] [µg/mL]	MIC [4] [µg/mL]	MIC [5] [µg/mL]	MIC [6] [µg/mL]
COC(=O)c1c(C)nc(C)c2c1C(=O)C=CC2=O	12.5 (≈ 51 µM)	50 (≈ 204 µM)	50 (≈ 204 µM)	> 100	25 (≈ 102 µM)	50 (≈ 204 µM)
CC(=O)c1cc(O)ccc1O	50 (≈ 329 µM)	50 (≈ 329 µM)	100 (≈ 657 µM)	> 100	50 (≈ 329 µM)	100 (≈ 657 µM)
COC(=O)c1c(C)nc(C)c2c1C(=O)C=C(Sc1ccc(C)c(C)c1)C2=O	12.5 (≈ 32.8 µM)	6.3 (≈ 16.5 µM)	6.3 (≈ 16.5 µM)	6.3 (≈ 16.5 µM)	25 (≈ 65.5 µM)	12.5 (≈ 32.8 µM)
COC(=O)c1c(C)nc(C)c2c1C(=O)C=C(Sc1ccc(O)cc1)C2=O	25 (≈ 67.7 µM)	3.2 (≈ 8.66 µM)	6.3 (≈ 17.1 µM)	6.3 (≈ 17.1 µM)	25 (≈ 67.7 µM)	6.3 (≈ 17.1 µM)
COC(=O)c1c(C)nc(C)c2c1C(=O)C=C(Sc1ccc(C)cc1)C2=O	6.3 (≈ 17.1 µM)	1.6 (≈ 4.35 µM)	3.2 (≈ 8.71 µM)	6.3 (≈ 17.1 µM)	6.3 (≈ 17.1 µM)	12.5 (≈ 34 µM)
COC(=O)c1c(C)nc(C)c2c1C(=O)C=C(Nc1ccc(Br)cc1)C2=O	12.5 (≈ 30.1 µM)	12.5 (≈ 30.1 µM)	12.5 (≈ 30.1 µM)	6.3 (≈ 15.2 µM)	12.5 (≈ 30.1 µM)	12.5 (≈ 30.1 µM)
COC(=O)c1c(C)nc(C)c2c1C(=O)C=C(Nc1ccc(I)cc1)C2=O	12.5 (≈ 27 µM)	6.3 (≈ 13.6 µM)	12.5 (≈ 27 µM)	12.5 (≈ 27 µM)	12.5 (≈ 27 µM)	12.5 (≈ 27 µM)
COC(=O)c1c(C)nc(C)c2c1C(=O)C=C(Nc1ccc(C)cc1)C2=O	25 (≈ 71.4 µM)	12.5 (≈ 35.7 µM)	25 (≈ 71.4 µM)	25 (≈ 71.4 µM)	25 (≈ 71.4 µM)	25 (≈ 71.4 µM)
COC(=O)c1c(C)nc(C)c2c1C(=O)C(Br)=C(Nc1ccc(F)c(F)c1)C2=O	1.6 (≈ 3.55 µM)	12.5 (≈ 27.7 µM)	12.5 (≈ 27.7 µM)	6.3 (≈ 14 µM)	6.3 (≈ 14 µM)	25 (≈ 55.4 µM)
COC(=O)c1c(C)nc(C)c2c1C(=O)C(Br)=C(Nc1ccc(Br)cc1)C2=O	1.6 (≈ 3.24 µM)	12.5 (≈ 25.3 µM)	3.2 (≈ 6.48 µM)	1.6 (≈ 3.24 µM)	1.6 (≈ 3.24 µM)	12.5 (≈ 25.3 µM)
COC(=O)c1c(C)nc(C)c2c1C(=O)C(Br)=C(Nc1ccc(Cl)cc1)C2=O	6.3 (≈ 14 µM)	12.5 (≈ 27.8 µM)	12.5 (≈ 27.8 µM)	12.5 (≈ 27.8 µM)	25 (≈ 55.6 µM)	25 (≈ 55.6 µM)
COC(=O)c1c(C)nc(C)c2c1C(=O)C(Br)=C(Nc1ccc(F)cc1)C2=O	6.3 (≈ 14.5 µM)	6.3 (≈ 14.5 µM)	12.5 (≈ 28.9 µM)	6.3 (≈ 14.5 µM)	6.3 (≈ 14.5 µM)	12.5 (≈ 28.9 µM)
COC(=O)c1c(C)nc(C)c2c1C(=O)C(Br)=C(Nc1ccc(C)cc1)C2=O	1.6 (≈ 3.73 µM)	6.3 (≈ 14.7 µM)	25 (≈ 58.2 µM)	6.3 (≈ 14.7 µM)	6.3 (≈ 14.7 µM)	6.3 (≈ 14.7 µM)
COC(=O)c1c(C)nc(C)c2c1C(=O)C(Br)=C(Nc1ccc(OC)cc1)C2=O	12.5 (≈ 28.1 µM)	1.6 (≈ 3.59 µM)	12.5 (≈ 28.1 µM)	1.6 (≈ 3.59 µM)	0.8 (≈ 1.8 µM)	1.6 (≈ 3.59 µM)
COC(=O)c1c(C)nc(C)c2c1C(=O)C(Cl)=C(Nc1ccc(I)cc1)C2=O	6.3 (≈ 12.7 µM)	3.2 (≈ 6.44 µM)	25 (≈ 50.3 µM)	1.6 (≈ 3.22 µM)	6.3 (≈ 12.7 µM)	12.5 (≈ 25.2 µM)
COC(=O)c1c(C)nc(C)c2c1C(=O)C(Cl)=C(Nc1ccc(F)c(F)c1)C2=O	25 (≈ 61.5 µM)	12.5 (≈ 30.7 µM)	6.3 (≈ 15.5 µM)	1.6 (≈ 3.93 µM)	1.6 (≈ 3.93 µM)	6.3 (≈ 15.5 µM)
COC(=O)c1c(C)nc(C)c2c1C(=O)C(Cl)=C(Nc1ccc(Br)cc1)C2=O	12.5 (≈ 27.8 µM)	3.2 (≈ 7.12 µM)	6.3 (≈ 14 µM)	1.6 (≈ 3.56 µM)	1.6 (≈ 3.56 µM)	6.3 (≈ 14 µM)
COC(=O)c1c(C)nc(C)c2c1C(=O)C(Cl)=C(Nc1ccc(C#N)cc1)C2=O	12.5 (≈ 31.6 µM)	1.6 (≈ 4.04 µM)	6.3 (≈ 15.9 µM)	6.3 (≈ 15.9 µM)	1.6 (≈ 4.04 µM)	12.5 (≈ 31.6 µM)
COC(=O)c1c(C)nc(C)c2c1C(=O)C(Cl)=C(Nc1ccc(Cl)cc1)C2=O	6.3 (≈ 15.5 µM)	12.5 (≈ 30.8 µM)	1.6 (≈ 3.95 µM)	3.2 (≈ 7.9 µM)	1.6 (≈ 3.95 µM)	12.5 (≈ 30.8 µM)
COC(=O)c1c(C)nc(C)c2c1C(=O)C(Cl)=C(Nc1ccc(OC)cc1)C2=O	12.5 (≈ 31.2 µM)	3.2 (≈ 7.98 µM)	6.3 (≈ 15.7 µM)	3.2 (≈ 7.98 µM)	1.6 (≈ 3.99 µM)	12.5 (≈ 31.2 µM)
COC(=O)c1c(C)nc(C)c2c1C(=O)C(Cl)=C(Nc1ccc(F)cc1)C2=O	1.6 (≈ 4.12 µM)	6.3 (≈ 16.2 µM)	6.3 (≈ 16.2 µM)	1.6 (≈ 4.12 µM)	1.6 (≈ 4.12 µM)	6.3 (≈ 16.2 µM)
COC(=O)c1c(C)nc(C)c2c1C(=O)C(Cl)=C(Nc1ccc(C)cc1)C2=O	0.8 (≈ 2.08 µM)	6.3 (≈ 16.4 µM)	25 (≈ 65 µM)	1.6 (≈ 4.16 µM)	1.6 (≈ 4.16 µM)	3.2 (≈ 8.32 µM)
OC(Cn1cncn1)(Cn1cncn1)c1ccc(F)cc1F [FLUCONAZOLE]	6.3 (≈ 20.6 µM)	6.3 (≈ 20.6 µM)	25 (≈ 81.6 µM)	25 (≈ 81.6 µM)	50 (≈ 163 µM)	25 (≈ 81.6 µM)
Nc1nc(=O)[nH]cc1F [FLUCYTOSINE]	3.2 (≈ 24.8 µM)	12.5 (≈ 96.8 µM)	6.3 (≈ 48.8 µM)	6.3 (≈ 48.8 µM)	3.2 (≈ 24.8 µM)	6.3 (≈ 48.8 µM)
